# Insulin prom act: activators of insulin promoter-driven GFP, primary screen, imaging, TRM-6 cells, eGFP reporter, cell count; plate-scaled: unstimulated 0, stimulated control 100; activation, % at 2 µM; 0.81% of 130,000 active; AID 1296, 2008;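 active = activation at 2 µM above a set limit, confirmed on inspection of the cell images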;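 note: share of cells whose green reporter signal exceeds an intensity cutoff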
#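 Test system: human fetal islet-derived TRM-6 cells with tamoxifen-inducible insulin promoter–eGFP reporter. Compound dosing: 2 µM final, single concentration. Incubation: tamoxifen pre-incubation 15 h overnight, then compound exposure 48 h at 37 °C. Signal: fixed-cell fluorescence microscopy, eGFP plus Hoechst.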
# An asterisk follows results filed as active. The sample as a whole holds a higher share of hits than the screen did.
SMILES,Insulin prom act
Cc1cc(C)c(NC(=O)Nc2ccccc2)c(Cl)c1,0.0
CCOC(=O)/C(C#N)=C\c1cc(C)n(-c2ccccc2)c1C,0.0
Fc1ccc(CNc2nc(-c3ccccc3)nc3ccccc23)cc1,0.0
Cc1ccc2cc(CN(Cc3ccco3)C(=O)NCc3ccccc3)c(=O)[nH]c2c1C,160.0*
COc1ccc(/C=N/NC(=O)c2cc(=O)[nH]c3ccccc23)cc1OC,0.0
O=c1c(-c2ccco2)[n+]([O-])c2ccccc2n1OCc1ccccn1,-5.3
O=C(NCC1COc2ccccc2O1)c1ccc(NC(=O)C(c2ccccc2)c2ccccc2)cc1 (configuration not stated),0.0
C=CCc1ccc(OCC(O)CN2CCCCC2C)c(OC)c1 (configuration not stated),6.5
COc1ccc(NS(=O)(=O)c2cccc(N/C(=N\S(=O)(=O)c3ccccc3)c3ccc(F)cc3)c2)cc1,9.1
Cc1c(-c2ncn[nH]2)sc(C#N)c1-c1ccccc1,0.0
COC(=O)C1=C(C)N(c2cccc(C(C)=O)c2)C(=O)C1,475.0*
N#C/C(=C\C1=C(N2CCOCC2)C(=C/c2cccc([N+](=O)[O-])c2)/CC1)C(=O)Nc1ccccc1F,614.3*
CCCCCNC(=O)N[C@H](C(=O)O)C(C)C,0.0
Clc1cccc(/C=N/Nc2nnc(Cl)c3ccccc23)c1,9.3
COc1ccc(N=Cc2sc(O)c3ccccc23)cc1,0.0
